The source made the active and inactive calls. The rule behind the calls is not given here.
Key:
Oryctolagus cuniculus [1] = experiment: Effective dose for bradykinin B1 activity after administration (10 ug/kg/min) in rabbit; type: functional
Oryctolagus cuniculus [2] = experiment: Effective dose for bradykinin B1 activity after administration (1 ug/kg/min) in rabbit; type: functional
Oryctolagus cuniculus [3] = experiment: Effective dose for bradykinin B2 activity after administration (0.1 ug/kg/min) in rabbit; type: functional
Oryctolagus cuniculus [4] = experiment: Effective dose for bradykinin B2 activity after administration (0.01 ug/kg/min) in rabbit; type: functional
Rattus norvegicus [5] = experiment: Percent inhibition after subcutaneously administration compound at 3H in rat; expressed as percent inhibition; type: functional
Oryctolagus cuniculus [6] = experiment: Percent inhibition after intravenously administration compound at 60 min in rabbit; expressed as percent inhibition; type: functional
Oryctolagus cuniculus [7] = experiment: Effective dose for bradykinin B1 activity after administration (3 ug/kg/min) in rabbit; type: functional
Oryctolagus cuniculus [8] = experiment: Effective dose for bradykinin B2 activity after administration (0.03 ug/kg/min) in rabbit; type: functional
[9] = molecular target: B1 bradykinin receptor (Oryctolagus cuniculus); experiment: In vitro Bradykinin receptor B1 antagonist activity in functional tissue within rabbit aorta
[10] = In vitro stability was measured in rat kidney tissue preparation; type: ADME
How it was run: (§1)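 Lung or kidney cortical membranes made by differential centrifugation and stored at -20 °C. Dilutions in PBS: porcine kidney 1:10, rat kidney 1:100, porcine lung 1:1. Compound at 1 mM in PBS, 10 μL, incubated with 90 μL diluted membranes for various times. Quenched with ethanol, centrifuged.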

[11] = In vitro stability was measured in porcine kidney tissue preparation; type: ADME, Sus scrofa; settings: pig; how it was run: as §1
B2 bradykinin receptor [12] = molecular target: T1, B2 bradykinin receptor (Rattus norvegicus, UniProt P25023); experiment: In vitro Bradykinin receptor B2 antagonist activity by using rat uterus functional assay; type: tissue-based; settings: read-out: pA2 (converted)
T1 sequence (P25023 whole entry): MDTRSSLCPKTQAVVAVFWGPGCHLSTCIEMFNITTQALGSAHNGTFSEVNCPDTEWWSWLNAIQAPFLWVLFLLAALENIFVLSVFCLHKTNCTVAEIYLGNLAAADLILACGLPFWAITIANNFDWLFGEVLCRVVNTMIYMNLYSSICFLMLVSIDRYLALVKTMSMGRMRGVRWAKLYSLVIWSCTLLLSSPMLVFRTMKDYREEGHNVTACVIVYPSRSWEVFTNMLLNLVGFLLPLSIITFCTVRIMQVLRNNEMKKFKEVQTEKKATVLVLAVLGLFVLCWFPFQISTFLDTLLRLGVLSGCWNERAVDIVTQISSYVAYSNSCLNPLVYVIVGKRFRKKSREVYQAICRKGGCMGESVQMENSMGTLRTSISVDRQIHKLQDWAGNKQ
How it was run: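 Uterine horns from female Sprague-Dawley rats primed with stilbesterol (100 μg/kg) 18 h earlier. Tissue held at 1 g tension in De Jalon's solution, 31 °C, aerated. Potency by Arunlakshana-Schild analysis.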

[13] = In vitro stability was measured in human plasma tissue preparation; type: ADME
B2 bradykinin receptor [14] = molecular target: T2, B2 bradykinin receptor (Homo sapiens, UniProt P30411); experiment: Binding affinity towards Bradykinin receptor B2 in human S34 clone cells; type: cell-based
T2 sequence (P30411 whole entry): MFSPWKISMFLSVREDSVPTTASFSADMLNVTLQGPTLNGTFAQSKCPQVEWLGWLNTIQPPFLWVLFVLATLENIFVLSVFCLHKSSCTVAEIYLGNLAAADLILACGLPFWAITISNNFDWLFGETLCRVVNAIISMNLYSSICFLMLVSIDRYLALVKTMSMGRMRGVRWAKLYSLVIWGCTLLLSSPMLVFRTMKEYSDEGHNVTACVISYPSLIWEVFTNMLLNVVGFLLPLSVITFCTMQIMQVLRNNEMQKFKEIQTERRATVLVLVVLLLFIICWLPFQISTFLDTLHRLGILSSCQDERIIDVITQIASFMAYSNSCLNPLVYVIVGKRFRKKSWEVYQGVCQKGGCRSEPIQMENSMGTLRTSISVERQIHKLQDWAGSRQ

[15] = Binding affinity towards bradykinin receptor using [3H]BK as radioligand in guinea pig ileum; type: tissue-based, Cavia porcellus
How it was run: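 Ileal membranes from Duncan-Hartley guinea pigs, 0.2 mg/mL, room temperature in 25 mM TES pH 6.8 with 1,10-phenanthroline, DTT, captopril, bacitracin, thiorphan, 0.1% BSA. […] Filtered on PEI-pretreated GF/B, washed with cold Tris pH 7.5/NaCl/BSA, scintillation counted. Mean ± SD, n = 4.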

[16] = In vitro stability was measured in porcine lung tissue preparation; type: ADME, Sus scrofa; settings: pig; how it was run: as §1
Oryctolagus cuniculus [17] = experiment: Selectivity was determined as response after administration (0.1 ug/mg/kg) to that of preantagonist response in rabbit; B2 block only; type: functional, organism-based
Rattus norvegicus [18] = organism: Rattus norvegicus; experiment: Percent recovery was evaluated in rat; type: functional, organism-based
How it was run: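 Same rat uterus preparation. […] Its pD2 is compared with the initial control pD2. The difference against concurrent control gives percentage recovery of agonist response.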

With `NC(N)=NCCCC(N)C(=O)NC(CCCN=C(N)N)C(=O)N1CCC[C@H]1C(=O)N1C[C@H](O)C[C@H]1C(=O)NCC(=O)N[C@@H](Cc1cccs1)C(=O)N[C@@H](CO)C(=O)N1Cc2ccccc2C[C@@H]1C(=O)N(CC(=O)NC(CCCN=C(N)N)C(=O)O)C1CCCCC1` (stereo in doubt) [listing 1 of 3 here] the ED50 (Oryctolagus cuniculus [1]) was 2.9 µg/mg/kg, the ED50 (Oryctolagus cuniculus [2]) was 2.9 µg/mg/kg and the ED50 (Oryctolagus cuniculus [3]) was 0.051 µg/mg/kg. It also gave an ED50 (Oryctolagus cuniculus [4]) of 0.051 µg/mg/kg, an Inhibition (Rattus norvegicus [5]) of 100% and an Inhibition (Oryctolagus cuniculus [6]) of 100%. For the same molecule, the ED50 (Oryctolagus cuniculus [7]) was 2.9 µg/mg/kg and the ED50 (Oryctolagus cuniculus [8]) was 0.051 µg/mg/kg.

For `NC(N)=NCCCC(N)C(=O)NC(CCCN=C(N)N)C(=O)N1CCC[C@H]1C(=O)N1C[C@H](O)C[C@H]1C(=O)NCC(=O)N[C@@H](Cc1cccs1)C(=O)N[C@@H](CO)C(=O)N1Cc2ccccc2C[C@@H]1C(=O)N(CC(=O)NC(CCCN=C(N)N)C(=O)O)C1CCCCC1` (stereo in doubt) [listing 2 of 3 here], the IC50 [9] was greater than 10000 nM, the half-life [10] was greater than 6 h and the half-life [11] was greater than 6 h. It also gave a Kb (B2 bradykinin receptor [12]) of 0.49 nM, a half-life [13] greater than 6 h and a Ki (B2 bradykinin receptor [14]) of 0.24 nM. The “Log Ki” value [15] was -10.11 and the half-life [16] was greater than 6 h.

For `NC(N)=NCCCC(N)C(=O)NC(CCCN=C(N)N)C(=O)N1CCC[C@H]1C(=O)N1C[C@H](O)C[C@H]1C(=O)NCC(=O)N[C@@H](Cc1cccs1)C(=O)N[C@@H](CO)C(=O)N1Cc2ccccc2C[C@@H]1C(=O)N(CC(=O)NC(CCCN=C(N)N)C(=O)O)C1CCCCC1` (stereo in doubt) [listing 3 of 3 here], the Selectivity (Oryctolagus cuniculus [17]) was “inactive” and the Recovery (Rattus norvegicus [18]) was 73%.

Work on `NC(N)=NCCC[C@@H](N)C(=O)N[C@@H](CCCN=C(N)N)C(=O)N1CCC[C@H]1C(=O)N1C[C@H](O)C[C@H]1C(=O)NCC(=O)N[C@@H](Cc1cccs1)C(=O)N[C@@H](CO)C(=O)N1Cc2ccccc2C[C@@H]1C(=O)N1[C@H](C(=O)N[C@@H](CCCN=C(N)N)C(=O)O)C[C@@H]2CCCC[C@@H]21` [ICATIBANT] yielded a half-life [10] greater than 6 h, a half-life [11] greater than 6 h and a Kb (B2 bradykinin receptor [12]) of 0.316 nM. It also gave a half-life [13] greater than 6 h and a half-life [16] greater than 6 h.

— ChEMBL document CHEMBL1129039 (J Med Chem, 1996)
